{"source": "paper PMC4435052", "about": "(Combinatorial Chemistry & High Throughput Screening, 2015)", "key": {"A549 cells [1]": {"system": "A549 cells", "type": "cell-based, human", "conditions": "25 µM", "method_in_brief": "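A549 cells in chamber slides, treated 3-48 h with DMSO or 25 µM test compound. Stained with phalloidin, Hoechst 33342, anti-α-tubulin and anti-MgcRacGAP. Cells scored as normal (mononuclear), mitotic (rounded), multinuclear or dead in at least eight random fields per condition. Reported as average percentage per time point.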"}, "HeLa cells [2]": {"system": "HeLa cells", "type": "cell-based, human", "method_in_brief": "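HeLa cells synchronized by double thymidine block: 2 mM thymidine at plating for 19 h, three PBS washes, release into fresh medium, second 2 mM block 9 h later, washed after 16 h. Released with or without test compound (10-80 µM) or nocodazole (165 nM). Tracked by live-cell phase imaging for cell rounding and death.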"}, "A549 cells [3]": {"system": "A549 cells", "assay": "FUCCI cell cycle reporter assay", "type": "cell-based, human", "conditions": "80 µM, from 6 h after exposure", "method_in_brief": "(§1)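 A549 cells at 50,000/well received Premo gemini-GFP (G2/M) and Cdt-RFP (G1/S) 1:1 24 h after plating. After overnight incubation, replated at 1,600 cells/well. Imaged hourly by phase contrast, green and red fluorescence. 14 h later given 80 µM test compound, DMSO, or 20 µM benzethonium chloride, then followed hourly.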"}, "MDA-MB-231 cells [4]": {"system": "MDA-MB-231 cells", "assay": "Scratch-wound Matrigel invasion", "type": "cell-based, human", "conditions": "10-40 µM, increasing concentrations", "method_in_brief": "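MDA-MB-231 cells at 40,000/well on Matrigel-precoated plates. After 16 h, near-confluent monolayers scratched, washed and overlaid with Matrigel (8 mg/mL). After 30 min at 37°C, medium with DMSO or test compound (10-40 µM final) added. Scratch-wound imaging followed; relative wound density computed per image; n=4.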"}, "[5]": {"molecular_target": "T1, BCR(1010-1271) GAP domain (Homo sapiens, UniProt P11274)", "T1 sequence (P11274 1010-1271)": "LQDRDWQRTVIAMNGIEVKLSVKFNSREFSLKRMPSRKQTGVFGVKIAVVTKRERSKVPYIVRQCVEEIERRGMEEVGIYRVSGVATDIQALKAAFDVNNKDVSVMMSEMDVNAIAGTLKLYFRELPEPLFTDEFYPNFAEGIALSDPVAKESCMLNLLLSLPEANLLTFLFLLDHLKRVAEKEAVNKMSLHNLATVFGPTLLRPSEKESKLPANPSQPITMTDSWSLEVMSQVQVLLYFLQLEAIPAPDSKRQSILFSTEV", "assay": "Counter/selectivity GAP activity assay with BCR GAP domain in place of MgcRacGAP", "type": "biochemical", "method_in_brief": "(§2)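 Same buffer as the primary assay: Rac1(F28L) 600 nM, 150 µM GTP, 2% DMSO, 2 h at room temperature. GAP domain is BCR(1010-1271) at 200 nM or p50RhoGAP(205-439) at 50 nM, doses set for similar signal window. Test compound at 0.1-100 µM, with or without pre-incubation before GTP start. Read-out is ADP Hunter Plus fluorescence (ex 530/em 590 nm), normalized to plate controls.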"}, "HeLa cells [6]": {"system": "HeLa cells", "assay": "Immunofluorescence analysis of cell division morphology", "type": "cell-based, human", "conditions": "25 µM, 48 h", "method_in_brief": "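HeLa cells on fibronectin-coated coverslips, treated 3-48 h with DMSO or 25 µM test compound. Fixed in ice-cold methanol and stained with mouse anti-α-tubulin and goat anti-MgcRacGAP. Detected with Alexa Fluor 488 and 647 secondaries; DAPI-containing mountant. Imaged by widefield fluorescence microscopy.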"}, "Rac1-MgcRacGAP complex": {"molecular_target": "Rac1-MgcRacGAP complex (Homo sapiens, UniProt P63000+Q9H0H5, Q61L)", "sequence (Q9H0H5 345-618, stated change not applied, one chain of several)": "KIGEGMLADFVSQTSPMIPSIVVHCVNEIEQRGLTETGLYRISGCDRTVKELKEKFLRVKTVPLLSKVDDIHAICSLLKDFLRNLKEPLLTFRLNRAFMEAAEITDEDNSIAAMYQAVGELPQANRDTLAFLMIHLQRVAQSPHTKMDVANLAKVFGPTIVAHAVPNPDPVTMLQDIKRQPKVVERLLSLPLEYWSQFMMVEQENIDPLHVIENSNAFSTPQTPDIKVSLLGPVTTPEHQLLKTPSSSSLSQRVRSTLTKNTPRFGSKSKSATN", "assay": "MgcRacGAP - Rac1 Q61L binding assay, bio-layer interferometry", "conditions": "12.5-50 µM, dose dependent"}, "A549 cells [7]": {"system": "A549 cells", "assay": "Cytotoxicity by live cell imaging", "type": "cell-based, human", "conditions": "80 µM", "method_in_brief": "as §1"}, "[8]": {"molecular_target": "MgcRacGAP-stimulated activity of wild type Rac1 (Homo sapiens, UniProt Q9H0H5)", "sequence (Q9H0H5 345-618)": "as the sequence (Q9H0H5 345-618, stated change not applied, one chain of several) above", "assay": "Multiple-turnover GTPase assay with wild type Rac1", "type": "biochemical", "conditions": "wild type Rac1, data not shown", "method_in_brief": "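Wild-type Rac1 […] in the 2x mix, combined with test compound in GTPase/GAP buffer. MgcRacGAP serially diluted in (0.1-100 nM) and held 2 h at room temperature. Started with 2x GTP (10 µM) and run 2 h more. Remaining GTP read by GTPase-Glo reagent (30 min), then detection solution; luminescence read after 10 min.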"}, "[9]": {"molecular_target": "MgcRacGAP(345-618) GAP domain (Homo sapiens, UniProt Q9H0H5)", "sequence (Q9H0H5 345-618)": "as the sequence (Q9H0H5 345-618, stated change not applied, one chain of several) above", "assay": "Primary biochemical GAP activity assay, Rac1", "method_in_brief": "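Rac1(F28L) 600 nM with MgcRacGAP(345-618) at 2 nM in 15 mM Hepes pH 7.5, 20 mM NaCl, 1 mM EGTA, 0.02% Tween 20, 0.1 mg/mL BSA, 2% DMSO, 150 µM GTP; 2 h at room temperature. GDP detected by ADP Hunter Plus at half volumes (resorufin ex 530/em 590 nm). Test compound at 0.1-100 µM, with or without protein pre-incubation before GTP; n=8; control-normalized, fits constrained 0-100%.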"}, "RWPE-1 cells": {"system": "RWPE-1 cells", "assay": "Cell viability dose response in slow growing cells", "type": "cell-based, human", "conditions": "72 h dose response 5-80 µM", "method_in_brief": "(§3)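 Cells cultured in EMEM, DMEM or RPMI 1640 with 10% FBS, seeded at 1,600 cells/well 6-12 h before treatment. Exposed up to 72 h to test compound (5-80 µM), DMSO as negative control, or 20 µM benzethonium chloride as kill control. CellTox Green in medium; live imaging gave toxicity (green fluorescence) and proliferation (phase-contrast confluency). Replicate sets.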"}, "MDA-MB-231 cells [10]": {"system": "MDA-MB-231 cells", "assay": "Cell proliferation by live cell imaging", "type": "cell-based, human", "method_in_brief": "as §3"}, "[11]": {"system": "essential replicative helicase of Staphylococcus aureus", "conditions": "80 µM, ref PubChem AID 485395; cited from earlier work"}, "[12]": {"molecular_target": "T2, p50RhoGAP(205-439) GAP domain (Mus musculus, UniProt Q5FWK3)", "T2 sequence (Q5FWK3 205-439)": "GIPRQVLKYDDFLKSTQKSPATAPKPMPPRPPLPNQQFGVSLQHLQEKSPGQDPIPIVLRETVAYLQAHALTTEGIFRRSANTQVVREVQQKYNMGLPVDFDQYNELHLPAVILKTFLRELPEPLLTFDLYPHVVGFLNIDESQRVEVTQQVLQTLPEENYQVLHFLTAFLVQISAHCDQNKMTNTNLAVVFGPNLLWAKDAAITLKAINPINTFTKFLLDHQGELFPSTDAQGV", "assay": "Selectivity GAP activity assay with p50RhoGAP GAP domain", "type": "biochemical", "method_in_brief": "as §2"}, "A549 cells [13]": {"system": "A549 cells", "assay": "Cellular movement, tracking of individual cells in 2D culture", "type": "cell-based, human", "conditions": "25 µM, 24 h", "method_in_brief": "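A549 cells seeded at 10,000/well and given DMSO or 25 µM test compound 6 h later. Imaged every 5 min with a 20x objective for 24 h. Randomly chosen cells tracked individually to trace movement in 2D.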"}, "[14]": {"molecular_target": "MgcRacGAP GAP activity on wild type Rac1 (Homo sapiens, UniProt Q9H0H5)", "sequence (Q9H0H5 345-618)": "as the sequence (Q9H0H5 345-618, stated change not applied, one chain of several) above", "assay": "Single turnover GAP assay with GTP-loaded wild type Rac1", "type": "biochemical", "conditions": "GTP-loaded wild type Rac1, 50 µM"}, "MDA-MB-231 cells [15]": {"system": "MDA-MB-231 cells", "assay": "Cytotoxicity, CellTox Green live cell imaging", "type": "cell-based, human", "method_in_brief": "as §3"}, "[16]": {"conditions": "prolonged periods of time, data not shown"}, "[17]": {"conditions": "dose response 0.1-100 µM, no pre-incubation"}, "[18]": {"conditions": "proteins pre-incubated with compound before GTP addition"}}, "note": "“Also recorded” adds a separate entry of the source.", "data": [{"compound": "Cl.Cl.c1cc2cc(C3=NCCN3)ccc2cc1C1=NCCN1", "note": "[MINC1, 2,6-bis(4,5-dihydro-1H-imidazol-2-yl)naphthalene dihydrochloride]", "values": [{"measurement": "time of peak of cells with mitotic phenotype", "setting": "A549 cells [1]", "value": "≤ 9", "unit": "h"}, {"measurement": "percentage of multinucleated cells", "setting": "A549 cells [1]; during 24h treatment", "value": "increased over time"}, {"measurement": "time to cell rounding, non-synchronized cells", "setting": "HeLa cells [2]; after compound addition", "value": "approximately 3 h"}, {"measurement": "time to cell rounding, synchronized cells", "setting": "HeLa cells [2]; after release from double thymidine block", "value": "8 to 10", "unit": "h"}, {"measurement": "concentration at which cell death was observed", "setting": "HeLa cells [2]; [16]", "value": 80, "unit": "µM"}, {"measurement": "cell cycle state", "setting": "A549 cells [3]", "value": "arrested in G2/M-phase"}, {"measurement": "wound-healing rate", "setting": "MDA-MB-231 cells [4]", "value": "decreased wound-healing rates; also recorded: decreasing ability to migrate"}, {"measurement": "activity towards BCR", "setting": "[5]; [17]", "value": "no detectable activity"}, {"measurement": "activity towards BCR, pre-incubation", "setting": "[5]; [18]", "value": "no detectable activity"}, {"measurement": "multinucleated cells versus control", "setting": "HeLa cells [6]", "value": "showed more multinucleated cells"}, {"measurement": "dissociation of Rac1-MgcRacGAP complex", "setting": "Rac1-MgcRacGAP complex", "value": "slowed down the dissociation process; also recorded: decreased dissociation rate"}, {"measurement": "tolerance of high concentration", "setting": "A549 cells [7]", "value": "could tolerate such high concentrations"}, {"measurement": "inhibition of MgcRacGAP-stimulated activity, multiple-turnover assay", "setting": "[8]", "value": "did not detect any notable inhibition"}, {"measurement": "maximum inhibition reached by dose response curves", "setting": "[9]", "value": "80-90%"}, {"measurement": "IC50", "setting": "[9]; IC50 MgcRacGAP, dose response 0.1-100 µM, no pre-incubation", "value": "15 ± 5", "unit": "µM"}, {"measurement": "Hill slope", "setting": "[9]; dose response, no pre-incubation", "value": 0.9}, {"measurement": "Hill slope, pre-incubation", "setting": "[9]; [18]", "value": 0.7}, {"measurement": "effect on cell viability in slow growing cells", "setting": "RWPE-1 cells", "value": "negligible effects on cell viability"}, {"measurement": "IC50", "setting": "MDA-MB-231 cells [10]; Homo sapiens, MDA-MB-231, 48 h, read-out: IC50 cell proliferation", "value": 17, "unit": "µM"}, {"measurement": "concentration that caused cell proliferation to cease", "setting": "MDA-MB-231 cells [10]; highly proliferative cells", "value": "≥ 20", "unit": "µM"}, {"measurement": "reported bioactivity", "setting": "[11]", "value": "marginal activity"}, {"measurement": "activity towards p50RhoGAP", "setting": "[12]; [17]", "value": "no detectable activity"}, {"measurement": "activity towards p50RhoGAP, pre-incubation", "setting": "[12]; [18]", "value": "no detectable activity"}, {"measurement": "cell motility", "setting": "A549 cells [13]", "value": "lost almost all motility"}, {"measurement": "effect on MgcRacGAP GAP activity, single turnover assay", "setting": "[14]", "value": "no effect"}, {"measurement": "concentration at which cell death was observed", "setting": "MDA-MB-231 cells [15]; [16]", "value": 80, "unit": "µM"}, {"measurement": "cell toxicity at concentrations that stop proliferation", "setting": "MDA-MB-231 cells [15]; ≥20 µM, highly proliferative cells", "value": "without detectable cell toxicity"}]}]}
